GPR7 antagonist – blocks human GPR7 receptor signaling; P48145; GPR7-expressing cells, fluorescence antagonist assay; inhibition, % at 4.4 µM; actives 1.1% (n = 290,000); AID 1861; in the data active = inhibition above about 16%, passing the limit was not always enough;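 also: cells stimulated with the agonist NPW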
DAGLB inhibitor – blocks human DAGLB lipase activity; Q8NCG7; inhibition, % at 5.17 µM; actives 0.059% (n = 340,000); HEK293T DAGLB membrane lysate, EnzChek fluorogenic substrate; in the data active = inhibition above about 34%
Target sequence (Q8NCG7 whole entry, looked up): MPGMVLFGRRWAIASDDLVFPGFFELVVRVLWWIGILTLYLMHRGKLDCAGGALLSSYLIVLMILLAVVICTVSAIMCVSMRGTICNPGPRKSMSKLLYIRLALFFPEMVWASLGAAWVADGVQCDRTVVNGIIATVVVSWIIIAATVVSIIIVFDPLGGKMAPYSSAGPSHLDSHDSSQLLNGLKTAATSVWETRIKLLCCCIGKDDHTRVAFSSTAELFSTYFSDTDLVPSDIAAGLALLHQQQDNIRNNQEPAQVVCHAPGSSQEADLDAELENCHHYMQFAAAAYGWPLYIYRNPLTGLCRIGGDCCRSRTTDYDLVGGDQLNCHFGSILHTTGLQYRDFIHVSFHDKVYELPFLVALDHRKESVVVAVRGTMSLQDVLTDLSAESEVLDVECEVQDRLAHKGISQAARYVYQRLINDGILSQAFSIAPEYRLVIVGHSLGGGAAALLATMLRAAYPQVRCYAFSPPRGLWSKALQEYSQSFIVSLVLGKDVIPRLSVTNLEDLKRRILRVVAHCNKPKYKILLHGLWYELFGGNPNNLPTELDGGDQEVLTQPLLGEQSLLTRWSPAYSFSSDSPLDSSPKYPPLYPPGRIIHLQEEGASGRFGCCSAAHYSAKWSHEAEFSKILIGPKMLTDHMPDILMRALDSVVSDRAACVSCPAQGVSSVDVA
TAAR1 agonist – agonists of human TAAR1; CHO RD-HGA16 TAAR1, Fluo-8 calcium fluorescence; vehicle wells 0%, saturating PEA agonist 100%; Q96RJ0; activation, % at 3 µM; AID 624467; actives 0.99% (n = 360,000);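 active = activation above the mean activation of all test compounds in the run plus 3 SD, cut at about 38% in these data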
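System: CHO RD-HGA16 cells carrying human TAAR1 plus Gα16; Incubation: 17-24 h seeding, 75 min 37 °C dye, 30 min RT; Measured by: Fluo-8 fluorescence, 5 s baseline then 140 s kinetic read; Control set: DMSO and PEA EC100; Replication: single well for each compound.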
TAAR1 antagonist – human TAAR1 antagonism. inhibition, % at 3 µM. actives 1.5% (n = 360,000). AID 624466. CHO RD-HGA16 TAAR1, Fluo-8 calcium fluorescence, antagonist. Q96RJ0;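 active = inhibition above a per-plate cutoff, the mean inhibition of test compounds on that plate plus 3 SD, cut at about 49% in these data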
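test system = CHO RD-HGA16 cells bearing hTAAR1 | replication = singlicate | controls = DMSO-only wells and EC80 β-PEA-stimulated wells | reagent = EC80 β-phenethylamine stimulus | read-out basis = percent inhibition of PEA-evoked calcium signal, max/basal emission ratio | schedule = seeding 17-24 h prior, 75-min 37 °C, 30-min RT dye loading | signal = kinetic Fluo-8 calcium fluorescence measurement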
MPTP inh – inhibitors of mitochondrial permeability transition pore. isolated mouse mitochondria, Ca2+ swelling absorbance, 30 min. inhibition, % at 10 µM. actives 1.4% (n = 360,000). AID 602449;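 active = inhibition of 50% or more, scaled per plate between neutral and stimulator controls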
GPR7 antag conf – confirmation of human GPR7 antagonists. shares compounds with GPR7 antagonist. GPR7-expressing cells, calcium fluorescence antagonist mode. inhibition, % at 4.4 µM. actives 52% (n = 2,400). AID 1952; in the data active = inhibition above about 24%;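 also: stimulated with the GPR7 agonist NPW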
MCHR1 antagonist – antagonizes human MCHR1, a GPR7 antagonist counter-screen. shares compounds with GPR7 antagonist. MCHR1-expressing cells, fluorescence antagonist assay. inhibition, % at 4.4 µM. actives 62% (n = 2,400). AID 2148; in the data active = inhibition above about 22%
A number is an active result; – = inactive; · = no result shown. Only some compounds are listed: those with a hit (about 4% of all), similar ones and a draw of the others.

SMILES | GPR7 antagonist | DAGLB inhibitor | TAAR1 agonist | TAAR1 antagonist | MPTP inh | GPR7 antag conf | MCHR1 antagonist
COc1ccccc1NC(=O)c1c([N+](=O)[O-])c(C(C)(C)C)nn1C | – | – | – | – | – | · | ·
COC(=O)[C@]12C[C@H](CC(=O)NCc3cccc(C(F)(F)F)c3)C(=O)N(CCC3=CCCCC3)C1=C[C@H](C(C)(C)C)O[C@@H]2C | · | · | – | – | · | · | ·
Nc1ccccc1C#CC(=O)c1ccccc1 | 37 | – | – | – | – | 71 | 36
COc1ccc2c(c1)[C@@H](NC(=O)c1ccncc1)[C@@H]1Cc3ccccc3[C@H]21 | · | · | – | – | · | · | ·
O=C(Cc1nc2ccccc2s1)c1ccc(O)cc1O | 25 | · | · | · | · | – | –
CN(c1ccc(OCC(=O)OCC(=O)Nc2ccc(F)cc2)cc1)S(=O)(=O)c1ccc(Cl)cc1 | – | – | – | – | – | · | ·
CCc1ccccc1NC(=O)c1cc([N+](=O)[O-])ccc1N1CCOCC1 | 33 | – | – | – | – | – | –
C[C@@H]1CN([C@H](C)CO)C(=O)c2cc(NC(=O)Nc3ccc(F)cc3)ccc2O[C@@H](C)CCCCO[C@@H]1CN(C)C(=O)CCCN(C)C | · | · | – | – | · | · | ·
CCOC(=O)N1CCN(S(=O)(=O)c2ccc(C(=O)N(CCCN(C)C)c3nc4ccc(Cl)cc4s3)cc2)CC1 | – | – | – | – | – | · | ·
C=CC[C@@H](Cc1ccc(F)cc1)C(=O)OC[C@H]1CCCN1C(=O)[C@@H](CC=C)CC(=O)N[C@@H](CO)Cc1ccccc1 | · | – | – | – | – | · | ·
O=C(NCc1ccccc1)C1Cc2c(-c3ccc(Cl)cc3)ccnc2O1 (centres undefined) | · | · | – | – | – | · | ·
COc1ccc(CCNC2=CC(=O)CCC2)cc1OC | · | · | · | · | – | · | ·
Clc1cccc(CN2CCc3c([nH]c4ccccc34)C2)c1Cl | 49.9 | – | – | – | – | 47.0 | 28.7
COC(=O)c1ccc(COc2cccc3c2CCN(Cc2cccc(C)c2)C3=O)o1 | 21.9 | – | – | – | – | 43.3 | 69.7
Clc1cccc(CON/C=N/c2ncnc3sccc23)c1 | 37 | – | – | – | – | – | 40
CC(=O)c1cccc(NC(=O)c2ccc3c(c2)CCCC3)c1 | 43.0 | – | – | – | – | – | 41.4
COC(=O)N1CCN(c2ccc(Cl)c(Cl)c2)CC1 | – | – | · | · | – | · | ·
Cc1ccc(NCc2nnc(SCC(=O)OC3CCCCC3)o2)c(C)c1 | 28 | – | – | – | – | – | 23
O=C(NCc1ccncc1)[C@@H]1CCCN1C(=O)[C@@H]1CCCN1C(=O)c1ccccc1Cl | · | · | – | – | – | · | ·
CC(OC(=O)c1nc(Cl)ccc1Cl)C(=O)NCc1ccccc1 (centres undefined) | · | – | – | – | – | · | ·
Cc1ccc(C(=O)c2oc3ccc(Cl)cc3c2NC(=O)CN2CCN(C)CC2)cc1 | 23.8 | – | – | – | – | 29.1 | 42.3
CCC(NC(=O)c1cc(COc2ccc(F)cc2Cl)on1)c1ccncc1 (centres undefined) | 30.5 | – | 43.3 | – | – | – | 46.8
Cn1nc(CC(=O)NC2CCCCCCCCCCC2)c2ccccc2c1=O | – | – | – | – | – | · | ·
COc1ccc(NC(=O)/C(=C\c2ccccc2)NC(=O)c2ccco2)cc1 | – | – | – | – | – | · | ·
COc1ccc(C2Nc3ccccc3C(=O)N2Cc2ccco2)cc1COc1ccccc1F (centres undefined) | 26.0 | – | – | – | – | 25.3 | 36.1
SMILES | GPR7 antagonist | DAGLB inhibitor | TAAR1 agonist | TAAR1 antagonist | MPTP inh | GPR7 antag conf | MCHR1 antagonist
CCC(=O)Nc1cccc(NC(=O)CSc2nnnn2Cc2ccccc2)c1 | 22.6 | – | – | – | – | – | –
O=C(NCc1ccccc1)C(c1ccc(F)cc1)N(Cc1ccco1)C(=O)c1ccccn1 (centres undefined) | – | – | – | – | – | · | ·
COC(=O)[C@]12C[C@H](CC(=O)NCc3ccccc3)C(=O)N(CCC3=CCCCC3)C1=C[C@H](COCc1ccccc1)O[C@@H]2C | · | · | – | – | · | · | ·
Cc1[nH]nc2c1C(c1ccc(F)cc1)N(c1ccccc1)C2=O (centres undefined) | · | · | – | – | · | · | ·
CN(CCNC(=O)c1c[nH]c2c1ccc1ccccc12)CCNC(=O)c1c[nH]c2c1ccc1ccccc12 | · | – | – | – | – | · | ·
COC(=O)/C(=C\c1ccc(O)cc1)c1nc2ccccc2[nH]1 | – | – | – | – | – | · | ·
NC(=O)c1ccsc1NC(=O)COC(=O)Cc1cccc2ccccc12 | 28 | – | – | 73 | – | 54 | 78
O=C(OCc1ccccc1)N1CCC2CC1c1ccc(N3CCN(Cc4ccc5c(c4)OCO5)CC3)cc12 (centres undefined) | · | · | – | – | – | · | ·
O=C(c1ccc(Cl)c(Cl)c1)N(Cc1ccco1)c1ccc(O)cc1 | 29 | – | – | – | – | – | –
CCc1ccc(-c2cc(C)no2)cc1S(=O)(=O)NCc1ccccc1OC | 31.2 | – | – | – | – | – | 31.4
CCCCn1c(=N)n(CC(O)COc2ccc(C)cc2)c2ccccc21 (centres undefined) | 35.6 | – | – | – | – | 27.9 | 38.9
CN1OC[C@@H]2CN(Cc3ccc4c(c3)OCO4)[C@H](c3ccc(-n4ccnc4)cc3)C[C@@H]21 | · | · | – | – | · | · | ·
CC(C)C(=O)Nc1ccc(NC(=O)CCc2ccccc2)cn1 | 23.3 | – | – | – | – | – | –
S=C(NCCN1CCCCC1)Nc1ccc(Br)cc1 | 38 | – | – | – | – | – | –
CCCCn1c(=N)n(CC(O)c2ccccc2)c2ccccc21 (centres undefined) | 31.0 | – | – | – | – | – | –
O=C(Nc1ccncc1)c1cncc(Br)c1 | – | – | – | – | – | · | ·
CS(=O)(=O)c1ccc(Nc2nc(C(N)Cc3ccc(F)cc3)cs2)cc1 (centres undefined) | · | · | – | – | – | · | ·
CCCNC(=O)C1(C)CCCN(C(=O)COCc2ccccc2)C1 (centres undefined) | · | · | – | – | – | · | ·
COC(=O)c1ccc(COc2cccc3c2CCN(Cc2ccccc2)C3=O)o1 | 28.5 | – | – | – | – | 31.2 | 56.7
Clc1ccc(-c2csc(=Nc3cccnc3)n2CCCn2ccnc2)cc1Cl | 28 | – | – | – | – | 28 | 40
Cc1nnc(N2C(=O)c3cccc4c([N+](=O)[O-])ccc(c34)C2=O)s1 | 27.6 | – | – | – | – | 33.4 | 50.6
COc1ccc(Cl)cc1NC(=O)CNc1ccccc1CN(C)C1CCCCC1 | 26.5 | – | – | – | – | 35.0 | 46.9
O=C(NCc1ccco1)/C(=C\c1ccc(F)cc1)NC(=O)c1ccco1 | 29 | – | – | – | – | – | –
O=C(O)c1ccc(NC2=C/C(=N/S(=O)(=O)c3cccs3)c3ccccc3C2=O)cc1 | · | – | – | – | – | · | ·
CCCCn1c(N)c(N(CC)C(=O)CSc2nnnn2-c2cc(C)ccc2C)c(=O)[nH]c1=O | 23 | – | – | – | – | – | –
CCOC(=O)CSc1nnc(-c2ccc(S(=O)(=O)NCc3cccs3)cc2)o1 | 39.5 | – | – | – | – | 37.8 | –
CCCc1ccc2c(C)cccc2n1 | · | · | – | – | · | · | ·
CCOc1ccc(NC(=O)CN2CCN(c3ccc(F)cc3)CC2)cc1S(=O)(=O)N1CCCC1 | · | – | – | – | – | · | ·
N#CC1(c2ccccc2)CCC(NCCc2ccccc2)CC1 (centres undefined) | 40 | – | 41 | – | – | – | –
